GSTO1 counter: GSTO1 inhibition, counter-screen for RBBP9 inhibitors; P78417; recombinant GSTO1, activity-based probe fluorescence polarization; inhibition, % at 5.96 µM; 300,000 tested, 1.1% active; AID 1974;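 active = inhibition above the campaign mean inhibition plus 3 SD, cut at about 35% in these data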
Target sequence (P78417 whole entry, looked up): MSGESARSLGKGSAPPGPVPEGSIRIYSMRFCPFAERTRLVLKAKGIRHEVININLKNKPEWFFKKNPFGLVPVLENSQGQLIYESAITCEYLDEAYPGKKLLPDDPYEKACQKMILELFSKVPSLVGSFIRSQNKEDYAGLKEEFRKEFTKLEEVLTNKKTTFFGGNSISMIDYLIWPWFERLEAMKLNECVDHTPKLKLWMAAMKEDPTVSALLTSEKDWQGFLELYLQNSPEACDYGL
PAD4 inh: inhibitors of human PAD4 | recombinant PAD4, RCA probe fluorescence polarization | Q9UM07 | 330,000 tested, 0.41% active | AID 485272 | inhibition, % at 6.36 µM;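 active = percent inhibition above a cutoff equal to the mean of all tested compounds plus 3 SD, cut at about 15% in these data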
UBC9 SUMO inh: inhibitors of human SUMOylation (UBC9). P63279. HTRF SUMOylation assay, SAE1/SAE2 + UBC9, in vitro. inhibition, % at 35 µM. 290,000 tested, 0.36% active. AID 2006; in the data active = inhibition above about 50%, passing the limit was not always enough; inconclusive = no clear call, values can overlap the other calls
Target sequence (P63279 whole entry, looked up): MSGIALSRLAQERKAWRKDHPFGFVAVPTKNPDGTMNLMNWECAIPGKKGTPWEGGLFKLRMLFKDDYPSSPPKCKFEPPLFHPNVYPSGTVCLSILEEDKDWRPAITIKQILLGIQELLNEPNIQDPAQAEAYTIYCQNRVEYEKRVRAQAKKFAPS
TDP2 inh: TDP2 (human) inhibition, absorbance primary screen. recombinant TDP2, T5PNP hydrolysis, p-nitrophenol absorbance 415 nm. O95551. inhibition, % at 12.8 µM. 370,000 tested, 0.34% active. AID 720702;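 active = inhibition above the mean of all tested compounds plus 3 SD, set per campaign, cut at about 25% in these data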
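Incubation: 2 h at 37 °C; Test system: recombinant human TDP2; Quantity: enzyme 120 nM; Read-out basis: percent inhibition; Medium: 50 mM Tris-HCl pH 7.5 with Mg2+, KCl, DTT, BSA; Repeats: single replicate; Compound: 12.8 µM single point, 1% DMSO; Signal: epi absorbance; Reagent: 5 mM T5PNP chromogenic substrate; Benchmarks: no-enzyme high, DMSO-plus-enzyme low.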
Apaf1 inhib: inhibitors of human Apaf-1 apoptosome; reconstituted apoptosome caspase-3 activity, DEVD-Rh110 fluorescence; inhibition, % at 20 µM; 330,000 tested, 0.71% active; active = inhibition of at least 40% at 20 µM
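System – cell-free apoptosome with Apaf-1, procaspase-3 and caspase-9 · Buffer or medium – pH 7.5 Hepes buffer with CHAPS, BSA, DTT · Also added – cytochrome c with DEVD-Rh110 · Times – 30 min compound preincubation, 50 min activation, room temperature · Technique – Rh110 fluorescence intensity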
JMJD2C inh: inhibitors of human GASC-1 (JMJD2C) demethylase; Q9H3R0; GST-JMJD2C(1-420) H3K9me3 demethylation, DELFIA europium; inhibition, % at 2.35 µM; 330,000 tested, 0.069% active; AID 2099;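 active = more than half of a compound's replicate wells show inhibition beyond 50%, single wells judged on their own value; inconclusive = some, but no more than half, of replicates pass 50% inhibition; inactive = no replicate passes 50% inhibition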;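 note: signal counts dimethyl H3K9 product captured on neutravidin plate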
PAD4 FP conf: PAD4 (human) inhibition, confirmed | shares compounds with PAD4 inh | recombinant PAD4, RCA probe fluorescence polarization | AID 488796 | 1,200 tested, 28% active | inhibition, % at 6.36 µM;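 active = mean inhibition across replicates above the hit cutoff set by the earlier primary screen, cut at about 15% in these data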;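 note: inhibitors block active-site labeling by the probe so polarization falls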
Each line names hits and unclear results; the compound was inactive in the other large screens (follow-up assays come after a bar, where shown). Hits are enriched below; roughly 1.6% of the tested compounds scored in any of these assays.

Cc1nn(-c2ccccc2)c2c1C(c1ccncc1)C(C#N)=C(N)O2 (stereo not drawn)	PAD4 inh 25 | PAD4 FP conf inactive
O=C(CSc1nc2ccccc2c(=O)[nH]1)Nc1ccc([N+](=O)[O-])cc1	none (no result: GSTO1 counter, UBC9 SUMO inh)
CC(C)CNS(=O)(=O)/C=C/c1ccc(F)cc1CNC(=O)OC(C)(C)C	none (no result: GSTO1 counter, PAD4 inh, UBC9 SUMO inh, Apaf1 inhib, JMJD2C inh)
CCc1nnc(N/N=C/c2c(C)[nH]c3ccccc23)n1N	GSTO1 counter 52, PAD4 inh 30, TDP2 inh 59 | PAD4 FP conf inactive
COC(=O)[C@]12C[C@H](CC(=O)N3CCSCC3)C(=O)N(Cc3cccc4ccccc34)C1=C[C@H](C1CCCC1)O[C@@H]2C	none (no result: GSTO1 counter, PAD4 inh, UBC9 SUMO inh, Apaf1 inhib, JMJD2C inh)
O=C1[C@@H](C2CC2)[C@@H]2c3ccccc3C=NN2[C@@H]2c3ccccc3C=NN12	none (no result: GSTO1 counter, PAD4 inh, UBC9 SUMO inh, Apaf1 inhib, JMJD2C inh)
Cc1ccc(S(=O)(=O)N2CCN(C(=O)Cc3ccccc3)CC2)cc1C	PAD4 inh 22 (no result: GSTO1 counter, UBC9 SUMO inh, JMJD2C inh) | PAD4 FP conf inactive
COC(=O)CCCn1cc(CN2CC=CS2(=O)=O)nn1	none (no result: GSTO1 counter, PAD4 inh, UBC9 SUMO inh, Apaf1 inhib, JMJD2C inh)
COc1ccc(/C=C2\SC(N)=NC2=O)cc1	none (no result: GSTO1 counter, PAD4 inh)
COC(=O)c1ccc(-c2ccc3c(c2)[C@]2(CCC[C@@H](O)[C@@H]2NC(=O)CCc2ccccc2)C(=O)N3Cc2ccccc2)cc1	none (no result: GSTO1 counter, PAD4 inh, UBC9 SUMO inh, Apaf1 inhib, JMJD2C inh)
CC(C)(C)OC(=O)n1cc(-c2ccccc2)c2c(-c3ccccc3)c(O)ccc21	none (no result: GSTO1 counter, PAD4 inh, UBC9 SUMO inh, Apaf1 inhib, JMJD2C inh)
O=C(OCn1ncc(Cl)c(Cl)c1=O)c1cccc(C(F)(F)F)c1	PAD4 inh 32 (no result: TDP2 inh) | PAD4 FP conf 20
COc1cc(-c2nc(C(=O)NC3CCCCC3)cc3c2[nH]c2ccccc23)cc(OC)c1OC	PAD4 inh 16, JMJD2C inh inconclusive | PAD4 FP conf 16
COc1cccc(/C=C2\Oc3ccc(O)cc3C2=O)c1O	PAD4 inh 16 | PAD4 FP conf inactive
CCn1c2ccccc2c2cc(/C(C)=N/O)ccc21	PAD4 inh 16 | PAD4 FP conf inactive
CCC(=O)OC1(C)C(=O)C2=COC(c3ccc(OC)cc3)=CC2=C(Br)C1=O (stereo not drawn)	none
CC(=O)Nc1sc2c(c1-c1nc3ccccc3s1)CCCN(C(C)C)C2	none (no result: GSTO1 counter, PAD4 inh, UBC9 SUMO inh, Apaf1 inhib, JMJD2C inh)
O=[N+]([O-])c1ccc2nc(CNc3nc(N4CCOCC4)nc4c3ncn4-c3ccsc3)[nH]c2c1	none (no result: GSTO1 counter, PAD4 inh, UBC9 SUMO inh, Apaf1 inhib, JMJD2C inh)
Cc1ccc(-n2nc(C)c3c2OC(N)=C(C#N)C3c2ccncc2)cc1 (stereo not drawn)	none
Cc1ccccc1Cn1cc(CN2[C@@H](CC(C)C)COc3cccc(F)c3S2(=O)=O)nn1	none (no result: GSTO1 counter, PAD4 inh, UBC9 SUMO inh, Apaf1 inhib, JMJD2C inh)
CCOc1cc(/C=N/n2cnnc2)ccc1OCC(=O)Nc1ccccc1OC	none
Cc1cc(NC(=O)CSCC(=O)Nc2ccc(Cl)c(C(F)(F)F)c2)no1	none (no result: UBC9 SUMO inh)
O=C(C1CCN(c2ncnc3c2sc2cccc(F)c23)CC1)N1CCN(Cc2ccc(F)cc2)CC1	none (no result: GSTO1 counter, PAD4 inh, UBC9 SUMO inh, Apaf1 inhib, JMJD2C inh)
Nc1[nH]c2ccccc2c1C(=O)NC1CC1	none (no result: GSTO1 counter, PAD4 inh, UBC9 SUMO inh, Apaf1 inhib, JMJD2C inh)
CNC(=O)c1c(C)[nH]c(=S)c(C#N)c1-c1ccco1	PAD4 inh 26 | PAD4 FP conf inactive
S=C(NCc1ccco1)Nc1cccc(Cl)c1	PAD4 inh 163 | PAD4 FP conf inactive
CCN1C(=O)[C@@H]2C(C(=O)c3cnccn3)=NN[C@@H]2C1=O	PAD4 inh 20 | PAD4 FP conf inactive
CCOc1ccc2c(c1)-c1c(ssc1=S)C(C)(C)N2C(=O)c1ccco1	PAD4 inh 17 | PAD4 FP conf 16
O=C(Nc1nc(-c2ccc(S(=O)(=O)N3CCOCC3)cc2)cs1)c1ccccc1	PAD4 inh 15 | PAD4 FP conf 19
c1ccc2cc(Cn3ccc4ccc(-c5ccc6cc[nH]c6c5)cc43)ccc2c1	none (no result: GSTO1 counter, PAD4 inh, UBC9 SUMO inh, Apaf1 inhib, JMJD2C inh)
Cc1ccc(OCC(C)CN2CCC(C(O)(c3ccccc3)c3ccccc3)CC2)cc1 (stereo not drawn)	none (no result: GSTO1 counter, PAD4 inh, UBC9 SUMO inh, Apaf1 inhib, JMJD2C inh)
O=c1[nH]c(Sc2ccc([N+](=O)[O-])cc2[N+](=O)[O-])nc2ccccc12	PAD4 inh 44 (no result: UBC9 SUMO inh) | PAD4 FP conf 19
O=C1CCN(CCc2ccccc2)CCN1[C@H](CSc1ccc(Br)cc1)c1ccccc1	none
Cc1ccc(-n2nc(C)c3c2OC(N)=C(C#N)C3c2cccs2)cc1 (stereo not drawn)	PAD4 inh 41 | PAD4 FP conf inactive

Compound activity as filed in PubChem BioAssay.
